# From ChEMBL document CHEMBL2163188, “Discovery of piragliatin--first glucokinase activator studied in type 2 diabetic patients” (J Med Chem, 2012)
# Biological target: T1, Hexokinase-4 (Homo sapiens) (UniProt P35557)
# T1 sequence (whole entry): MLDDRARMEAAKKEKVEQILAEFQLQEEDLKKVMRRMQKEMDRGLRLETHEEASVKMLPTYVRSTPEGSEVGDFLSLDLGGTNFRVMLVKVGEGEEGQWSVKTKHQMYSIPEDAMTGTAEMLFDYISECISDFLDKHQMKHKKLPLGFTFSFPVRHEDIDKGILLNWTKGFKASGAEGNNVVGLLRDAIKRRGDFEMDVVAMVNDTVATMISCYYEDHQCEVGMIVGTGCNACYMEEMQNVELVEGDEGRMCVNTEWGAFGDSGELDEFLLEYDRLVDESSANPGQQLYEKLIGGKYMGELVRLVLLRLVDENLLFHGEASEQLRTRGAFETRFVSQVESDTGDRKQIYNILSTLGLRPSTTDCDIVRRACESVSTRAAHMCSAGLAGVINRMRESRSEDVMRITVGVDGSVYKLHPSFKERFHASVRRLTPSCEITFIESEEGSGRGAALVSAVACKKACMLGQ
# Assay: Activation of human recombinant glucokinase assessed as concentration required for 1.5 fold increase in enzymatic activity
# Outline: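 Human recombinant GK; activator at fixed concentrations from ∼0.010 to 30 μM, each in duplicate, with glucose held at 5 mM. SC1.5 is the activator concentration giving a 1.5-fold rise in enzymatic activity over untreated GK. Assay CV was about 15%.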
row,Structure (SMILES),Activity [µM]
1,CS(=O)(=O)c1ccc(C(CC2CCCC2)C(=O)Nc2nccs2)cc1F (racemic),0.292
2,CS(=O)(=O)c1ccc(C(CC2CCCC2)C(=O)Nc2nccs2)cc1N (racemic),0.579
